In PubChem BioAssay:
Activity calls are given as the source filed them.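 The calls were made as follows, unless noted: active = viability at or below 30% in both replicate assays; inconclusive = viability at or below 30% in just one of the two assays; inactive = the rest.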

Assays:
[1] = reducers of endogenous Her2 protein level, primary screen, SKBR3 breast tumor cells, AlphaScreen, ATP viability (AID 461;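 active = Her2 level under about 52% in both replicate screens, with viability over 70% of control, limit read from the data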;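 as to Her2 level: lower value means less Her2 protein in the cells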;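 as to viability: percent of carrier control wells set as 100% viability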); conditions: 18-24 h, measured here: SKBR3 viability, ATP luminescence, at 10 µM
[2] = target: Receptor tyrosine-protein kinase erbB-2 (Homo sapiens) (UniProt P04626); assay: as above; conditions: 18-24 h, at 10 µM, stronger effect = lower value
[3] = SK-BR-3 cell growth inhibitors, pilot screen, 24 h, human (AID 572;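 active = viability at or below 10% of carrier control in both of two separate runs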;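 also: compound exposure lasted between 18 and 24 h rather than exactly 24 h; 100% = carrier-treated control wells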); conditions: SK-BR-3 viability, CellTiter-Glo luminescence, at 10 µM, stronger effect = lower value
[4] = HUVEC growth inhibition – cell-based, human, primary screen (AID 575); conditions: HUVEC proliferation, CellTiter-Glo luminescence, 72 h; at 10 µM; stronger effect = lower value;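 also: 100% = median of untreated cell wells with 0.1% DMSO on each plate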
Method in brief: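 Test system – primary HUVEC, no more than 12 passages · Dosing – one dose, 10 µM final, 0.1% DMSO · Times – 72 h treatment at 37 °C · Measured by – ATP-based CellTiter-Glo luminescent read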

[5] = growth inhibitors of H69AR lung tumor, primary screen, human, duplicate replicates (AID 580;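 active = viability at or under a set limit in both replicates, limit being median viability minus 3 SD, cut at about 48% in these data, passing the limit was not always enough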;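 also: 100% = mean luminescence of untreated wells and 0% = no signal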); conditions: H69AR lung tumor cells viability, ATP luminescence, 72 h; at 10 µM; stronger effect = lower value
[6] = reversal of MRP1-mediated doxorubicin resistance, pilot screen, H69AR cells, doxorubicin co-treatment (AID 601;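 active = viability loss from added drug above about 55%, and viability with drug at most 40%, in both replicates, limit read from the data, passing the limit was not always enough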); conditions: CellTiter-Glo, 72 h, at 10 µM; for differential viability (reversal): stronger effect = higher value
[7] = 384-well plate pilot, post-Golgi transport modulator project, inhibition of yeast transport mutant growth (AID 636; in the data active = inhibition above about 31%); conditions: absorbance 615 nm, about 18 h, stronger effect = higher value
[8] = growth suppression of yeast trafficking mutant, preliminary HTS, modulators of trafficking downstream of Golgi apparatus project, 1536-format plate, OD 615 nm (AID 637; in the data active = inhibition above about 30%); conditions: yeast transport mutant growth, absorbance 615 nm, 18 h; stronger effect = higher value
[9] = H69AR cells + 2 uM doxorubicin, measured here: viability with 2 uM doxorubicin, stronger effect = lower value
[10] = H69AR cells, compound alone cytotoxicity

Chain of Receptor tyrosine-protein kinase erbB-2 (Homo sapiens) (P04626 whole entry, looked up): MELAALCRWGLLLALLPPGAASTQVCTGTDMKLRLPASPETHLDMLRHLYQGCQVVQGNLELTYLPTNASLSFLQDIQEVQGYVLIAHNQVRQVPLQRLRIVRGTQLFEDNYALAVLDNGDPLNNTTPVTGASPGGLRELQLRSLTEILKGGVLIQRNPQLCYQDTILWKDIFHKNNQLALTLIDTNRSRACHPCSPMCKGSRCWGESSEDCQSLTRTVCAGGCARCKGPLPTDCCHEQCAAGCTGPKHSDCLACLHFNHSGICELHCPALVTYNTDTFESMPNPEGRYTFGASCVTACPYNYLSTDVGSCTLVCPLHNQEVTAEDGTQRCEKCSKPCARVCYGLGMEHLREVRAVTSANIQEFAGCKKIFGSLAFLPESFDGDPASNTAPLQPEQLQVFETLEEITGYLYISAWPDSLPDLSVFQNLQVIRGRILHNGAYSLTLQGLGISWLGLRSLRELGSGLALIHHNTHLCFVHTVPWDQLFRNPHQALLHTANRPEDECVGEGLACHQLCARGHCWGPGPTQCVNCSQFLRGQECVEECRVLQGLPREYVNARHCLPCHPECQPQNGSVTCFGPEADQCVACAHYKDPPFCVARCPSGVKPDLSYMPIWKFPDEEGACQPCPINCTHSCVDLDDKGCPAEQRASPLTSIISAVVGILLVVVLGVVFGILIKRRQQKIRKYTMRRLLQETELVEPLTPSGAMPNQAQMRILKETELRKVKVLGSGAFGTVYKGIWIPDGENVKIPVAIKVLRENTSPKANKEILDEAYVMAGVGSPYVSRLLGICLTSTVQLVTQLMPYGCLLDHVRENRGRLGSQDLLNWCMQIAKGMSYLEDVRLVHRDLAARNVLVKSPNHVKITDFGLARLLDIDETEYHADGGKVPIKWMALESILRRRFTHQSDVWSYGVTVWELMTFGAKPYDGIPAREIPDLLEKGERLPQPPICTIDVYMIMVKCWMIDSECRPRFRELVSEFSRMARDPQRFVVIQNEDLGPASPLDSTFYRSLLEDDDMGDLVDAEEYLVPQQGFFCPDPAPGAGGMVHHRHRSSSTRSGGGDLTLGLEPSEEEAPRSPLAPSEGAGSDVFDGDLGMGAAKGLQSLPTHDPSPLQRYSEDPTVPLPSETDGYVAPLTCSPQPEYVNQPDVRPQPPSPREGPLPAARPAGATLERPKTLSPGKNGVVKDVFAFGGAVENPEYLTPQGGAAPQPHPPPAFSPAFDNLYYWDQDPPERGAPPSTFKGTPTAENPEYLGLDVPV

| Compound | viability [1] | Her2 level [2] | viability [3] | viability [4] | viability [5] | differential viability (reversal) ([6]; H69AR cells + 2 uM doxorubicin) | viability [6, 9] | viability [6, 10] | inhibition [7] | inhibition [8] |
| --- | --- | --- | --- | --- | --- | --- | --- | --- | --- | --- |
| CCN(CC)CCn1c2ccccc2c2nc(C)sc21 | 113% | 96.5% (inactive) | 113% (inactive) | 104% (inactive) | 92.6% (inactive) | -7.46% (inactive) | 100% | 92.6% | -5.32% (inactive) | -2.54% (inactive) |
| CCOC(=O)Nc1ccc(OC)cc1S(=O)(=O)N1CCCCC1 | 88.5% | 93% (inactive) | 88.5% (inactive) | 112% (inactive) | 99% (inactive) | 17.7% (inactive) | 81.3% | 99% | -1.84% (inactive) | -1.8% (inactive) |
| Nc1cc(C(=O)O)ccc1Nc1ccc(F)c(F)c1 | 88% | 112% (inactive) | 88% (inactive) | 89.2% (inactive) | 105% (inactive) | 10.3% (inactive) | 94.3% | 105% | 2.4% (inactive) | 4.75% (inactive) |
| CCCN1CCN(C(=O)Cn2c(=O)oc3cc(S(=O)(=O)NCc4ccccc4)ccc32)CC1 | 92.5% | 95% (inactive) | 92.5% (inactive) | 85.6% (inactive) | 95.3% (inactive) | 7.88% (inactive) | 87.5% | 95.3% | -2.67% (inactive) | -0.98% (inactive) |
| O=C1c2ccccc2C(=O)N1CNc1ccccc1 | 96.5% | 93.5% (inactive) | 96.5% (inactive) | 108% (inactive) | 101% (inactive) | -17.7% (inactive) | 118% | 101% | -5.2% (inactive) | -1.15% (inactive) |
| COC(=O)CCC(=O)Nc1cccc(Br)c1 | 128% | 85% (inactive) | 128% (inactive) | 110% (inactive) | 101% (inactive) | 0.985% (inactive) | 100% | 101% | -9.32% (inactive) | -3.65% (inactive) |
| O=C(NCCc1c[nH]c2ccccc12)c1ccc(S(=O)(=O)NCc2ccco2)cc1 | 93.5% | 83.5% (inactive) | 93.5% (inactive) | 60.2% (inactive) | 65.6% (inactive) | -11.9% (inactive) | 77.5% | 65.6% | -1.82% (inactive) | -5.4% (inactive) |
| COc1cc(Cl)c(C)cc1NC(=O)COC(=O)c1cnc(C)cn1 | 108% | 110% (inactive) | 108% (inactive) | 95.1% (inactive) | 97% (inactive) | -2.33% (inactive) | 99.3% | 97% | -4.25% (inactive) | -0.95% (inactive) |
| CCCc1nc(N2CCOCC2)c(C#N)c2c1CCCC2 | 81% | 86.5% (inactive) | 81% (inactive) | 81.5% (inactive) | 91.4% (inactive) | -0.135% (inactive) | 91.5% | 91.4% | -0.13% (inactive) | 6.77% (inactive) |
| N#Cc1ccc(CSc2nnc(-c3cnccn3)o2)cc1 | 106% | 110% (inactive) | 106% (inactive) | 93.8% (inactive) | 106% (inactive) | 23.4% (inactive) | 82.5% | 106% | -0.67% (inactive) | -0.97% (inactive) |
| CCOC(=O)c1[nH]c(C)c(C(=O)N2CCN(c3ccc(F)cc3)CC2)c1C | 107% | 84% (inactive) | 107% (inactive) | 107% (inactive) | 92.3% (inactive) | 2.1% (inactive) | 90.2% | 92.3% | -2.37% (inactive) | -4.44% (inactive) |
| Cc1ccc(-c2nnn(CC(=O)N(CC(=O)NC3CCCCC3)c3cnc4ccccc4c3)n2)o1 | 98% | 92% (inactive) | 98% (inactive) | 93.3% (inactive) | 96.5% (inactive) | 15.9% (inactive) | 80.6% | 96.5% | -7.6% (inactive) | -1.61% (inactive) |
| CC(=O)c1cc(F)c(N2CCN(C(=O)Cc3ccccc3)CC2)cc1C | 96.5% | 97% (inactive) | 96.5% (inactive) | 107% (inactive) | 93.5% (inactive) | -7.49% (inactive) | 101% | 93.5% | 0% (inactive) | -4.35% (inactive) |
| O=C(/C=C1\NC2(CCCC2)Cc2ccccc21)N1CCOCC1 | 101% | 85% (inactive) | 101% (inactive) | 98.2% (inactive) | 102% (inactive) | 17.3% (inactive) | 85% | 102% | -7.12% (inactive) | -3.49% (inactive) |
| Cc1ccc(-c2nn(-c3ccccc3)cc2CN(Cc2ccccc2)C(=O)CCC(=O)O)o1 | 100% | 94% (inactive) | 100% (inactive) | 86.5% (inactive) | 85.7% (inactive) | 8.97% (inactive) | 76.7% | 85.7% | -5.07% (inactive) | 3.02% (inactive) |
| CCCCSc1nc2c(cnn2-c2ccc(Cl)cc2)c(=O)[nH]1 | 93% | 83.5% (inactive) | 93% (inactive) | 85.5% (inactive) | 75.1% (inactive) | 2.96% (inactive) | 72.1% | 75.1% | -4.93% (inactive) | 7.38% (inactive) |
